# Test results reported in ChEMBL document CHEMBL4689842, “EUbOPEN Chemogenomics Library wave 1” (2021).
# Test system: HEK-293T
# Assay: Multiplex assay against HEK293T;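 as to Population Tubulin-Different-Phenotype (%): share of the cells with healthy nuclei that show this phenotype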
# Format: toxicity, cell-based
# Conditions: human
# In short: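 At seeding, live cells were stained with Hoechst33342, BioTracker Green Microtubule Cytoskeleton Dye, MitoTracker Red and Annexin V Alexa Fluor 680. After compound addition they were imaged on a CQ1 microscope at 37°C and 5% CO2, and CellPathfinder machine-learning gating sorted them into Hoechst high-intensity objects or normal cells, with normal cells further split into healthy, pyknosed or fragmented nuclei and pyknosed cells into mitotic or apoptotic. Tubulin, mitochondrial-mass and membrane-permeability phenotypes are given as per cents of cells with healthy nuclei.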
# [1] = 12 h, 1 µM, compound concentration 1 uM, replicate 1
# [2] = 12 h, 1 µM, compound concentration 1 uM, replicate 2
# [3] = 12 h, 10 µM, compound concentration 10 uM, replicate 1
# [4] = 12 h, 10 µM, compound concentration 10 uM, replicate 2
# [5] = 24 h, 1 µM, compound concentration 1 uM, replicate 1
# [6] = 24 h, 1 µM, compound concentration 1 uM, replicate 2
# [7] = 24 h, 10 µM, compound concentration 10 uM, replicate 1
# [8] = 24 h, 10 µM, compound concentration 10 uM, replicate 2
# [9] = 48 h, 1 µM, compound concentration 1 uM, replicate 1
# [10] = 48 h, 1 µM, compound concentration 1 uM, replicate 2
# [11] = 48 h, 10 µM, compound concentration 10 uM, replicate 1
# [12] = 48 h, 10 µM, compound concentration 10 uM, replicate 2
smiles,measurement,setting,value
Cl.O=c1c2cccn2c2ccccc2n1CCCN1CCC(c2ccc(Cl)cc2)CC1,Population Apoptotic (%),[1],57%
same,Population Fragmented Nuclei (%),[1],7%
same,Population Healthy Nuclei (%),[1],47%
same,Population Hoechst High Intensity Objects (%),[1],10%
same,Population Membrane Permeable-Phenotype (%),[1],0%
same,Population Mitochondria Different-Phenotype (%),[1],95%
same,Population Mitotic Cells (%),[1],42%
same,Population Normal (%),[1],89%
same,Population Pyknosed Nuclei (%),[1],44%
same,Population Tubulin-Different-Phenotype (%),[1],80%
same,Total Cell Count,[1],267
same,Population Apoptotic (%),[2],30%
same,Population Fragmented Nuclei (%),[2],5%
same,Population Healthy Nuclei (%),[2],38%
same,Population Hoechst High Intensity Objects (%),[2],5%
same,Population Membrane Permeable-Phenotype (%),[2],6%
same,Population Mitochondria Different-Phenotype (%),[2],65%
same,Population Mitotic Cells (%),[2],69%
same,Population Normal (%),[2],94%
same,Population Pyknosed Nuclei (%),[2],56%
same,Population Tubulin-Different-Phenotype (%),[2],59%
same,Total Cell Count,[2],238
same,Population Apoptotic (%),[3],86%
same,Population Fragmented Nuclei (%),[3],8%
same,Population Healthy Nuclei (%),[3],34%
same,Population Hoechst High Intensity Objects (%),[3],17%
same,Population Membrane Permeable-Phenotype (%),[3],5%
same,Population Mitochondria Different-Phenotype (%),[3],100%
same,Population Mitotic Cells (%),[3],13%
same,Population Normal (%),[3],82%
same,Population Pyknosed Nuclei (%),[3],57%
same,Population Tubulin-Different-Phenotype (%),[3],94%
same,Total Cell Count,[3],297
same,Population Apoptotic (%),[4],92%
same,Population Fragmented Nuclei (%),[4],7%
same,Population Healthy Nuclei (%),[4],19%
same,Population Hoechst High Intensity Objects (%),[4],9%
same,Population Mitochondria Different-Phenotype (%),[4],91%
same,Population Mitotic Cells (%),[4],7%
same,Population Normal (%),[4],90%
same,Population Pyknosed Nuclei (%),[4],72%
same,Population Tubulin-Different-Phenotype (%),[4],86%
same,Total Cell Count,[4],212
same,Population Apoptotic (%),[5],53%
same,Population Fragmented Nuclei (%),[5],7%
same,Population Healthy Nuclei (%),[5],55%
same,Population Hoechst High Intensity Objects (%),[5],12%
same,Population Membrane Permeable-Phenotype (%),[5],1%
same,Population Mitochondria Different-Phenotype (%),[5],93%
same,Population Mitotic Cells (%),[5],46%
same,Population Normal (%),[5],87%
same,Population Pyknosed Nuclei (%),[5],37%
same,Population Tubulin-Different-Phenotype (%),[5],73%
same,Total Cell Count,[5],278
same,Population Apoptotic (%),[6],38%
same,Population Fragmented Nuclei (%),[6],5%
same,Population Healthy Nuclei (%),[6],56%
same,Population Hoechst High Intensity Objects (%),[6],4%
same,Population Membrane Permeable-Phenotype (%),[6],4%
same,Population Mitochondria Different-Phenotype (%),[6],75%
same,Population Mitotic Cells (%),[6],61%
same,Population Normal (%),[6],95%
same,Population Pyknosed Nuclei (%),[6],38%
same,Population Tubulin-Different-Phenotype (%),[6],65%
same,Total Cell Count,[6],296
same,Population Apoptotic (%),[7],84%
same,Population Fragmented Nuclei (%),[7],13%
same,Population Healthy Nuclei (%),[7],36%
same,Population Hoechst High Intensity Objects (%),[7],27%
same,Population Membrane Permeable-Phenotype (%),[7],6%
same,Population Mitochondria Different-Phenotype (%),[7],100%
same,Population Mitotic Cells (%),[7],15%
same,Population Normal (%),[7],72%
same,Population Pyknosed Nuclei (%),[7],50%
same,Population Tubulin-Different-Phenotype (%),[7],88%
same,Total Cell Count,[7],286
same,Population Apoptotic (%),[8],98%
same,Population Fragmented Nuclei (%),[8],7%
same,Population Healthy Nuclei (%),[8],34%
same,Population Hoechst High Intensity Objects (%),[8],16%
same,Population Membrane Permeable-Phenotype (%),[8],3%
same,Population Mitochondria Different-Phenotype (%),[8],96%
same,Population Mitotic Cells (%),[8],1%
same,Population Normal (%),[8],83%
same,Population Pyknosed Nuclei (%),[8],58%
same,Population Tubulin-Different-Phenotype (%),[8],67%
same,Total Cell Count,[8],206
same,Population Apoptotic (%),[9],43%
same,Population Healthy Nuclei (%),[9],77%
same,Population Hoechst High Intensity Objects (%),[9],7%
same,Population Membrane Permeable-Phenotype (%),[9],2%
same,Population Mitochondria Different-Phenotype (%),[9],63%
same,Population Mitotic Cells (%),[9],56%
same,Population Normal (%),[9],92%
same,Population Pyknosed Nuclei (%),[9],15%
same,Population Tubulin-Different-Phenotype (%),[9],59%
same,Total Cell Count,[9],453
same,Population Apoptotic (%),[10],31%
same,Population Fragmented Nuclei (%),[10],7%
same,Population Healthy Nuclei (%),[10],70%
same,Population Hoechst High Intensity Objects (%),[10],5%
same,Population Membrane Permeable-Phenotype (%),[10],3%
same,Population Mitochondria Different-Phenotype (%),[10],32%
same,Population Mitotic Cells (%),[10],68%
same,Population Normal (%),[10],94%
same,Population Pyknosed Nuclei (%),[10],22%
same,Population Tubulin-Different-Phenotype (%),[10],54%
same,Total Cell Count,[10],461
same,Population Apoptotic (%),[11],82%
same,Population Fragmented Nuclei (%),[11],15%
same,Population Healthy Nuclei (%),[11],35%
same,Population Hoechst High Intensity Objects (%),[11],38%
same,Population Membrane Permeable-Phenotype (%),[11],2%
same,Population Mitochondria Different-Phenotype (%),[11],97%
same,Population Mitotic Cells (%),[11],17%
same,Population Normal (%),[11],61%
same,Population Pyknosed Nuclei (%),[11],48%
same,Population Tubulin-Different-Phenotype (%),[11],79%
same,Total Cell Count,[11],311
same,Population Apoptotic (%),[12],98%
same,Population Fragmented Nuclei (%),[12],13%
same,Population Healthy Nuclei (%),[12],42%
same,Population Hoechst High Intensity Objects (%),[12],30%
same,Population Membrane Permeable-Phenotype (%),[12],3%
same,Population Mitochondria Different-Phenotype (%),[12],98%
same,Population Mitotic Cells (%),[12],1%
same,Population Normal (%),[12],69%
same,Population Pyknosed Nuclei (%),[12],43%
same,Population Tubulin-Different-Phenotype (%),[12],64%
same,Total Cell Count,[12],191
